Measured values reported in ChEMBL document CHEMBL1124947, “Cationic antiprotozoal drugs. Trypanocidal activity of 2-(4'-formylphenyl)imidazo[1,2-a]pyridinium guanylhydrazones and related derivatives of quaternary heteroaromatic compounds” (J Med Chem, 1990).

Columns and labels:
Type in all cases: functional
Mus musculus [1] = experiment: Trypanocidal Activity at I.C.E. value 0.57 when administered subcutaneously.
Outline: (§1)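 Mice, in groups of five per dose, were given a standard inoculum of blood-stage T. rhodesiense that is lethal to all untreated controls, then dosed subcutaneously. Usually 11 dose levels were used (2^n × 0.42 mg/kg).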

Mus musculus [2] = experiment: Trypanocidal Activity at I.C.E. value 0.65 when administered subcutaneously.; outline: as §1
Mus musculus [3] = experiment: Trypanocidal Activity at I.C.E. value 0.32 when administered subcutaneously.
Outline: (§2)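 Blood-stage T. rhodesiense infection came from a standard inoculum lethal to all untreated mice. Drug was given by subcutaneous injection to groups of five mice. Survival beyond 30 days counted as cure. […] Sub-curative doses scored 0, and data were normalized at each dose.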

Mus musculus [4] = experiment: Trypanocidal Activity at I.C.E. value 0.44 when administered subcutaneously.; outline: as §2
Mus musculus [5] = experiment: Trypanocidal Activity at I.C.E. value 0.17 when administered subcutaneously.
[6] = test system: Trypanosoma brucei rhodesiense; experiment: In Vitro measurement of inhibition of thymidine uptake in cell culture of Trypanosoma rhodesiense; conditions: read-out: ID50 (the source's name)
Outline: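 Parasites harvested from infected rats and incubated 3 h across a drug concentration series, usually 0.1–100 µg/mL. Incorporation of radiolabeled thymidine measured. ID50 is the concentration (µg/mL) producing 50% inhibition.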

[7] = test system: Trypanosoma brucei rhodesiense; experiment: In Vitro measurement of inhibition of leucine uptake in cell culture of Trypanosoma rhodesiense; conditions: read-out: ID50 (the source's name)
Outline: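 Trypanosomes harvested from infected rats, cultured 3 h with several concentrations of drug, usually 0.1–100 µg/mL. Radiolabeled L-leucine uptake measured. ID50 is the concentration in µg/mL giving 50% inhibition of incorporation.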

Mus musculus [8] = experiment: Trypanocidal Activity at I.C.E. value 0.16 when administered subcutaneously.
Mus musculus [9] = experiment: Trypanocidal Activity at I.C.E. value 0.57 when administered perorally.
Mus musculus [10] = experiment: Trypanocidal Activity at I.C.E. value 0.52 when administered subcutaneously.; outline: as §2
Mus musculus [11] = experiment: Trypanocidal Activity at I.C.E. value 0.38 when administered subcutaneously.; outline: as §2
Mus musculus [12] = experiment: Trypanocidal Activity at I.C.E. value 0.36 when administered subcutaneously.
Mus musculus [13] = experiment: Trypanocidal Activity at I.C.E. value 0.67 when administered subcutaneously.; outline: as §1
Mus musculus [14] = experiment: Trypanocidal Activity at I.C.E. value 0.59 when administered subcutaneously.; outline: as §1
Mus musculus [15] = experiment: Trypanocidal Activity at I.C.E. value 0.47 when administered subcutaneously.; outline: as §2
Mus musculus [16] = experiment: Trypanocidal Activity at I.C.E. value 0.24 when administered subcutaneously.; outline: as §2
Mus musculus [17] = experiment: Trypanocidal Activity at I.C.E. value 0.29 when administered subcutaneously.; outline: as §2

C[n+]1c(-c2ccc(/C=N/NC(=O)c3ccc(N)cc3)cc2)cn2ccccc21.Cc1ccc(S(=O)(=O)[O-])cc1 showed a CD50 (Mus musculus [1]) of 0.8 mg/kg.

In the case of Br.CC/N=C(\NCC)N/N=C/c1ccc(/C=C/c2cn3c(C)cccc3[n+]2C)cc1.[Br-], the CD50 (Mus musculus [2]) is reported as 0.4 mg/kg.

With Cc1ccc(S(=O)(=O)[O-])cc1.Cn1cc[n+](C)c1/C=C/c1ccc(/C=N/NC(=O)c2ccc(N)cc2)cc1 the CD50 (Mus musculus [3]) was 26 mg/kg.

For Br.C[n+]1c(-c2ccc(/C=N/NC(=N)N3CCCCC3)cc2)cn2ccccc21.[Br-], the CD50 (Mus musculus [4]) was 0.8 mg/kg.

Cc1ccc(S(=O)(=O)O)cc1.Cc1ccc(S(=O)(=O)[O-])cc1.Cc1cccc2n1cc(/C=N/NC(=N)NO)[n+]2C showed a CD50 (Mus musculus [5]) of 106 mg/kg.

With C[n+]1c(COc2ccc(/C=N/Nc3nc[nH]n3)cc2)cn2ccccc21.[Br-] the IC50 [6] was 0.5 µg/mL and the IC50 [7] was over 10 µg/mL.

Cc1ccc(S(=O)(=O)[O-])cc1.Cc1cccc2n1cc(-c1ccc(COc3ccc(/C=N/NC(=O)c4ccc(N)cc4)cc3)cc1)[n+]2C gave a CD50 (Mus musculus [4]) of 13 mg/kg.

Work on C[n+]1cscc1COc1ccc(/C=N/NC(=N)N2CCCC2)cc1.Cc1ccc(S(=O)(=O)O)cc1.Cc1ccc(S(=O)(=O)[O-])cc1 yielded a CD50 (Mus musculus [8]) of 13 mg/kg, an IC50 [6] of 2.2 µg/mL and an IC50 [7] of 0.7 µg/mL.

With Br.Cc1ccn2cc(COc3ccc(/C=N/NC(=N)N4CCCC4)cc3)[n+](C)c2c1.[Br-] the CD50 (Mus musculus [3]) was 0.4 mg/kg.

With Cc1ccc2n(c1)cc(-c1ccc(/C=N/Nc3nc(N)nc(N)n3)cc1)[n+]2C.[I-] the IC50 [6] was 0.3 µg/mL and the IC50 [7] was over 10 µg/mL.

Compound Br.Cc1ccn2cc(COc3ccc(/C=N/NC(=N)N)cc3)[n+](C)c2c1.[Br-] has a CD50 (Mus musculus [9]) of 6.6 mg/kg and a CD50 (Mus musculus [10]) of 0.2 mg/kg.

Br.CC(Cc1c[nH]cn1)NC(=N)N/N=C/c1ccc(-c2cn3ccccc3[n+]2C)cc1.[Br-] (stereo not drawn) showed a CD50 (Mus musculus [11]) of 1.6 mg/kg.

Br.C[n+]1c(-c2ccc(/C=N/NC3=NCCN3)cc2)c(Br)n2ccccc21.[Br-] showed a CD50 (Mus musculus [5]) of 3.3 mg/kg, an IC50 [6] of 0.7 µg/mL and an IC50 [7] of 0.7 µg/mL.

In the case of Br.C=CCNC(=N)N/N=C/c1ccc(-c2cn3ccccc3[n+]2C)cc1.[Br-], the CD50 (Mus musculus [2]) is reported as 0.2 mg/kg.

Br.C=CC[n+]1c(-c2ccc(/C=N/NC(=N)N)cc2)cn2ccccc21.[Br-] was tested, and the CD50 (Mus musculus [12]) was 0.4 mg/kg.

In the case of C[n+]1c(COc2ccc(/C=N/NC(=N)N)cc2)cn2cc(C(F)(F)F)ccc21.Cc1ccc(S(=O)(=O)O)cc1.Cc1ccc(S(=O)(=O)[O-])cc1, the CD50 (Mus musculus [13]) is reported as 6.6 mg/kg.

With Br.C[n+]1c(-c2ccc(/C=N/NC3=NCCN3)cc2)cn2ccsc21.[Br-] the CD50 (Mus musculus [4]) was 0.8 mg/kg, the IC50 [6] was 0.6 µg/mL and the IC50 [7] was 0.8 µg/mL.

With C[n+]1c(-c2ccc(/C=N/NC(=N)NO)cc2)cn2ccsc21.Cc1ccc(S(=O)(=O)O)cc1.Cc1ccc(S(=O)(=O)[O-])cc1 the CD50 (Mus musculus [10]) was 0.8 mg/kg, the IC50 [6] was 2 µg/mL and the IC50 [7] was 1.7 µg/mL.

Br.C[n+]1c(COc2ccc(/C=N/NC(=N)NO)cc2)cn2cc(C(F)(F)F)ccc21.[Br-] showed a CD50 (Mus musculus [14]) of 6.6 mg/kg.

Compound Br.Cc1ccc2n(c1)cc(-c1ccc(/C=N/NC(=N)N3CCOCC3)cc1)[n+]2C.[Br-] has a CD50 (Mus musculus [15]) of 0.8 mg/kg.

With Br.Cc1c(-c2ccc(/C=N/NC(=N)N3CCCC3)cc2)[n+](C)c2ccccn12.[Br-] the CD50 (Mus musculus [15]) was 0.2 mg/kg.

Br.CCCC/N=C(/NCCCC)N/N=C/c1ccc(-c2cn3ccc(C)cc3[n+]2C)cc1.[Br-] showed a CD50 (Mus musculus [16]) of 53 mg/kg.

Work on CC(=O)Nc1ccc(-c2cn3ccc4ccccc4c3[n+]2C)cc1.[Br-] yielded a CD50 (Mus musculus [5]) of 212 mg/kg, an IC50 [6] of 3.2 µg/mL and an IC50 [7] of 5.2 µg/mL.

For Cc1ccc(S(=O)(=O)N/N=C/c2ccc(-c3cn4ccccc4[n+]3C)cc2)cc1.[Br-], the CD50 (Mus musculus [5]) was 53 mg/kg.

Compound Br.COc1ccc2n(c1)cc(-c1ccc(/C=N/NC(=N)SC)cc1)[n+]2C.[Br-] has a CD50 (Mus musculus [15]) of 13 mg/kg.

For C[n+]1c(-c2ccc(C(=N)NO)cc2)cn2ccccc21.[Cl-], the CD50 (Mus musculus [17]) was 53 mg/kg.

Work on Br.CCSc1ccc2n(c1)cc(-c1ccc(/C=N/NC(=N)SC)cc1)[n+]2C.[Br-] yielded a CD50 (Mus musculus [8]) of 106 mg/kg.

In the case of Br.Cn1c(COc2ccc(/C=N/NC3=NCCCN3)cc2)[n+](C)c2ccccc21.[Br-], the CD50 (Mus musculus [9]) is reported as 6.6 mg/kg, the CD50 (Mus musculus [10]) is reported as 1.6 mg/kg and the IC50 [6] is reported as 4.4 µg/mL. It also gave an IC50 [7] of over 10 µg/mL.

With Br.Cn1cc[n+](C)c1/C=C/c1ccc(/C=N/NC(=N)NO)cc1.[Br-] the CD50 (Mus musculus [15]) was 0.8 mg/kg.

C[n+]1c(-c2ccc(/C=N/NC(=N)N)cc2)cn2ccsc21.Cc1ccc(S(=O)(=O)O)cc1.Cc1ccc(S(=O)(=O)[O-])cc1 showed a CD50 (Mus musculus [2]) of 0.4 mg/kg, an IC50 [6] of 1.4 µg/mL and an IC50 [7] of 1.3 µg/mL.
